In ChEMBL document CHEMBL1156983, “Modulation of cell surface expression of nonactivated cholecystokinin receptors using bivalent ligand-induced internalization” (J Med Chem, 2010):
The source made the active and inactive calls. The rule behind the calls is not given here.

Assays:
Format in all cases: cell-based
[1] = biological target: Mu-type opioid receptor (Homo sapiens) (UniProt P35372); experiment: Induction of receptor internalization in YC-tagged mu opioid receptor expressed in CHO cells after 90 mins
Sequence of Mu-type opioid receptor (Homo sapiens) (P35372 whole entry): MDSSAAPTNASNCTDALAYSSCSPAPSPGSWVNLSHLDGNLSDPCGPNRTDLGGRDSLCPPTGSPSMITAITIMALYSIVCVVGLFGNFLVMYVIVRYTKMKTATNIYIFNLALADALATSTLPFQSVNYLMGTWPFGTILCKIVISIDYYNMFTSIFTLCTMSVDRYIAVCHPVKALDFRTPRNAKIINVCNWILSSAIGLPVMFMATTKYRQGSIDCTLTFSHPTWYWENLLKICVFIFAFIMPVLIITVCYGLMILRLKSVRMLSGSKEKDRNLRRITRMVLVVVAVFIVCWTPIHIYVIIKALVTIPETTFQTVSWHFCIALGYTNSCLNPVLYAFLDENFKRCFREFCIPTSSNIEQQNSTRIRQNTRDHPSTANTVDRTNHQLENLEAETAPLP
In short: (§1)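 CHO cells stably coexpressing YN-tagged CCK2 and YC-tagged MOP receptors on coverslips, washed with PBS containing 0.08 mM CaCl2 and 0.1 mM MgCl2. Incubated with 100 nM ligand at 4 °C for 90 min, washed with ice-cold PBS, then moved to prewarmed 37 °C PBS for various times. Fixed in 2% paraformaldehyde; reconstituted YFP fluorescence imaged by epifluorescence microscopy.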

[2] = biological target: T1, Gastrin/cholecystokinin type B receptor (Homo sapiens) (UniProt P32239); experiment: Induction of receptor internalization in YFP-tagged CCK2 receptor expressed in CHO cells
T1 sequence (whole entry): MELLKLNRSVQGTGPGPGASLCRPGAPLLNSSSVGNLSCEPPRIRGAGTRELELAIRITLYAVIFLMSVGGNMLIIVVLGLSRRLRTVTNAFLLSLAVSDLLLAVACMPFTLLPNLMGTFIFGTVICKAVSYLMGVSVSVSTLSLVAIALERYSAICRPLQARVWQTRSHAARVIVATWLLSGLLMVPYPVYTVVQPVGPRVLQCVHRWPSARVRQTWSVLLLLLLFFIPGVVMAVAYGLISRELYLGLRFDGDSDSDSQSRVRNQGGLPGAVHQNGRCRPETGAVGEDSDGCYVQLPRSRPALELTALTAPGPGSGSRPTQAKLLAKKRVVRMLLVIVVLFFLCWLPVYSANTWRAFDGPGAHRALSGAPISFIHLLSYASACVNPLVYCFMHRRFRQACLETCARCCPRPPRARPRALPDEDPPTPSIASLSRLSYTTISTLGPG
In short: (§2)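 CHO cells stably expressing YFP-tagged MOP or YFP-tagged CCK2 receptor on coverslips, washed in PBS with 0.08 mM CaCl2 and 0.1 mM MgCl2. Incubated with 100 nM ligand at 4 °C for 90 min, washed with ice-cold PBS, then warmed in 37 °C PBS for various times. Fixed with 2% paraformaldehyde; YFP localization imaged by epifluorescence.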

[3] = biological target: Mu-type opioid receptor (Homo sapiens) (UniProt P35372); experiment: Induction of receptor internalization in YC-tagged mu opioid receptor expressed in CHO cells at 4 degC; settings: TDE = time-dependent effect; in short: as §1
[4] = biological target: T1, Gastrin/cholecystokinin type B receptor (Homo sapiens); experiment: Induction of receptor internalization in YN-tagged CCK2 receptor expressed in CHO cells at 4 degC; in short: as §1
[5] = biological target: T1, Gastrin/cholecystokinin type B receptor (Homo sapiens); experiment: Induction of receptor internalization in YN-tagged CCK2 receptor expressed in CHO cells after 90 mins; in short: as §1
[6] = biological target: Mu-type opioid receptor (Homo sapiens) (UniProt P35372); experiment: Induction of receptor internalization in YFP-tagged mu opioid receptor expressed in CHO cells; in short: as §2

## CNC(=O)COCC(=O)NCCCCCCNC(=O)COCC(=O)NCCOc1cccc(NC(=O)N[C@@H]2N=C(c3ccccc3)c3ccccc3N(C)C2=O)c1
[1]
  Activity: inactive
[2]
  Activity: Active

## CN1C(=O)[C@H](NC(=O)Nc2cccc(OCCNC(=O)COCC(=O)NCCCCCCNC(=O)COCC(=O)N[C@H]3CC[C@@]4(O)C5Cc6ccc(O)c7c6[C@@]4(CCN5)[C@H]3O7)c2)N=C(c2ccccc2)c2ccccc21
[3]
  Activity: tde
[1]
  Activity: Active
[4]
  Activity: Active
[5]
  Activity: Active

## CN1C(=O)[C@H](NC(=O)Nc2cccc(OCCNC(=O)COCC(=O)NCCNC(=O)COCC(=O)N[C@H]3CC[C@@]4(O)C5Cc6ccc(O)c7c6[C@@]4(CCN5)[C@H]3O7)c2)N=C(c2ccccc2)c2ccccc21
[3]
  Activity: tde
[1]
  Activity: Active
[4]
  Activity: Active
[5]
  Activity: Active

## C[C@@H](NC(=O)[C@@H](N)Cc1ccc(O)cc1)C(=O)NCC(=O)N(C)[C@@H](Cc1ccccc1)C(=O)NCCO
[6]; TDE = time-dependent effect
  Activity: tde

## CN1C(=O)[C@H](NC(=O)Nc2cccc(OCCNC(=O)COCC(=O)N[C@H]3CC[C@@]4(O)C5Cc6ccc(O)c7c6[C@@]4(CCN5)[C@H]3O7)c2)N=C(c2ccccc2)c2ccccc21
[1]
  Activity: inactive

## CNC(=O)COCC(=O)NCCCCNC(=O)COCC(=O)N[C@H]1CC[C@@]2(O)C3Cc4ccc(O)c5c4[C@@]2(CCN3C)[C@H]1O5
[6]
  Activity: Active
[1]
  Activity: inactive

## Cc1cccc(NC(=O)N[C@@H]2N=C(c3ccccc3)c3ccccc3N(C)C2=O)c1
[2]
  Activity: inactive

## CN1C(=O)[C@H](NC(=O)Nc2cccc(OCCNC(=O)COCC(=O)NNC(=O)COCC(=O)N[C@H]3CC[C@@]4(O)C5Cc6ccc(O)c7c6[C@@]4(CCN5)[C@H]3O7)c2)N=C(c2ccccc2)c2ccccc21
[3]
  Activity: tde
[1]
  Activity: Active
[4]
  Activity: Active
[5]
  Activity: Active
